Compound activity (PubChem BioAssay)
S100A4 MyoIIA: blocks human S100A4 binding to myosin IIA peptide; S100A4/TAMRA-MyoIIA peptide fluorescence polarization; inhibition, % at 10.7 µM; 0.14% of 360,000 active; AID 652163;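 active = mean inhibition of at least 70% across replicates, with every replicate also reaching that level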
Target sequence (P26447 whole entry, looked up): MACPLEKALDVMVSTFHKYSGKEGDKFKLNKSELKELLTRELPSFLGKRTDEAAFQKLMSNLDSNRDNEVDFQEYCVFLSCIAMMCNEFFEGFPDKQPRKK
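System – human S100A4 monomer protein, biochemical binding assay · Buffer or medium – Calcium-containing HEPES buffer, pH 7.2 · Timing – 5 min between mix addition and reading · Also added – TAMRA-labelled myosin IIA heavy-chain peptide probe, 5 nM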
ERAP1 HTS inh: ERAP1 (human) enzyme inhibition. Q9NZ08. recombinant ERAP1, Leu-AMC fluorescence, 60 min. inhibition, % at 10.7 µM. 0.15% of 340,000 active;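 active = mean replicate inhibition of at least 30%, or all replicates individually reaching that 30% level; inactive = mean below 30% and not every replicate reaching it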;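 also: 0% = neutral control wells and 100% = L-leucinethiol positive control wells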
rRNA inh HTS: inhibits bacterial ribosomal RNA function over humanized ribosomes; E. coli WT GFP vs humanized-ribosome RFP mutants, fluorescence, 24 h; stronger effect = lower value; DMSO median 0, no signal -100; GFP signal change (wild-type ribosome), % (concentration not given with the values); 1.6% of 350,000 active; AID 720706;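 active = significant combined selectivity score with lowered wild-type GFP, culture density cut under 30%, mutant RFP and density less affected; inactive = any of these conditions unmet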
F508del corr: CFTR F508del correction in bronchial cells | CFBE cells, YFP halide quenching; stimulated with forskolin plus potentiator P3; % fluorescence drop versus neutral controls | activity (quench increase), % at 7.58 µM | 0.36% of 350,000 active;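 active = mean added fluorescence quench of at least 8% versus neutral control, with both replicates also reaching 8%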;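 also: cells transiently co-express mutant CFTR-F508del with the halide-sensitive YFP; corrector assay measuring rescue of mutant channel to the surface after 24 h compound exposure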
SIRT5 inh: inhibitors of human sirtuin-5 desuccinylase; Q9NXA8; inhibition, % at 15 µM; AID 652115; 1.1% of 330,000 active; Purified SirT5, succinyl-peptide AMC, trypsin-coupled fluorescence; in the data active = inhibition above about 15%
Target sequence (Q9NXA8 whole entry, looked up): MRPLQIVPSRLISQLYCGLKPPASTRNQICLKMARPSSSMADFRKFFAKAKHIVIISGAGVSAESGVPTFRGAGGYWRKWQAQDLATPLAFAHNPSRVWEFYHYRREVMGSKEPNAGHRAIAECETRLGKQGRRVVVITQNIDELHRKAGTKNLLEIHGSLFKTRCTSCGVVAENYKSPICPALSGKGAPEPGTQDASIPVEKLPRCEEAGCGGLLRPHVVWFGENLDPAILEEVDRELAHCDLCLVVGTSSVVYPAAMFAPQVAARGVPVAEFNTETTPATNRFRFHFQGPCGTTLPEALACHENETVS
Numbers without * were called inactive; ? = inconclusive; nt = no result given; ! = not confirmed by another sample. Sampled rows, rich in hits. Any-hit rate of the full collection: about 3.1%.

SMILES	S100A4 MyoIIA	ERAP1 HTS inh	rRNA inh HTS	F508del corr	SIRT5 inh
COc1ccc(OC(=O)Cc2cccc3ccccc23)cc1	13.9	0.9	7.0	1.6	15.4*
COc1cc(NC(=O)COC(=O)/C=C/c2ccc(O)c(OC)c2)cc(OC)c1	2.3	-1.9	-28.9*	0.2	-4.1
COc1ccc2c3c([nH]c2c1)[C@H](CO)N(C(=O)c1ccncc1)CC31CN(Cc2cccnc2)C1	nt	nt	-2.9	nt	nt
CO[C@@H](CN(C)S(=O)(=O)c1ccccc1)[C@H](C)CN(Cc1ccccc1Cl)[C@@H](C)CO	2.1	0.8	-1.1	-1.1	nt
CN(C)C(=O)C[C@@H]1C=C[C@@H](NC(=O)Nc2cccc(F)c2)[C@@H](CO)O1	3.0	5.7	0.2	3.3	10.6
Cc1cccc(S(=O)(=O)N2CCCCN3[C@H](CO)[C@@H](c4ccc(-c5ccccc5)cc4)[C@@H]3C2)c1	3.4	4.0	nt	1.5	15.6*
Cc1ccc(NC(=O)/C(=C/c2cccs2)NC(=O)c2ccco2)c(C)c1	-4.7	-2.9	-30.3*	-1.8	1.1
COc1ccc(S(=O)(=O)N(C)C[C@H]2Oc3ncc(/C=C/c4ccccc4)cc3C(=O)N([C@H](C)CO)C[C@@H]2C)cc1	1.3	3.5	nt	4.5	19.8*
C[C@@H]1CN([C@@H](C)CO)C(=O)c2cc(C3=CCCC3)cnc2O[C@H]1CN(C)C(=O)CN(C)C	3.9	-1.0	1.8	-1.4	-0.5
CCc1ccc(Nc2cnn(C34CC5CC(CC(CC(=O)O)(C5)C3)C4)c(=O)c2Cl)cc1	-3.9	-5.0	-27.2*	-1.6	3.5
O=C(c1ccccc1)N1CC[C@@H]2[C@@H](CO)Nc3ccc(C#Cc4cccc(F)c4)cc3[C@@H]21	nt	nt	-5.0	-2.6	nt
COc1ccc(C)cc1NC(=O)C(OC(=O)c1ccc(Cl)c(S(=O)(=O)N(C)c2ccccc2)c1)c1ccccc1 (stereo unspecified)	-4.3	-2.0	9.8	9.2*	-0.1
COc1ccc(CN(C)C[C@H]2Oc3ccc(NS(=O)(=O)c4ccccc4)cc3C(=O)N([C@H](C)CO)C[C@H]2C)cc1	-26.2	0.5	-2.0	-0.9	-4.8
FC(F)Oc1ccc(-n2cc(-c3ccc(Cl)cc3)[n+]3c2CCCCC3)cc1	1.0	0.2	-47.1*	1.2	-2.0
S=c1[nH]nc(-c2ccc3ccccc3n2)n1-c1ccc2c(c1)OCCO2	-7.8	-0.1	-32.7*	-1.9	-3.7
COc1ccc(S(=O)(=O)N2CC[C@@H]3[C@H](CO)Nc4ccc(-c5ccc(C#N)cc5)cc4[C@@H]32)cc1	2.8	-1.5	4.6	?	2.5
CCC(C)N1C(=O)N(C)C2NC(=O)NC21 (stereo unspecified)	-1.5	-1.6	1.3	-0.6	24.9*
CCCCN1C(=O)C(CC(=O)NCC2CCCCC2)CC(C(=O)N(CC)CC)=C1C (stereo unspecified)	-15.3	-1.1	-3.4	1.2	17.0*
COc1ccc2c3c(n(C)c2c1)[C@H](CO)N(Cc1ccc2c(c1)OCO2)CC31CN(C(C)=O)C1	nt	nt	-2.8	2.3	nt
COc1cc(-c2c(-c3ccc4c(c3)OCO4)noc2-c2ccsc2)ccc1F	-8.2	-3.9	6.0	0.3	17.0*
COCC(=O)N(C)C[C@@H]1Oc2cc(C3=CCCCC3)ccc2S(=O)(=O)N([C@@H](C)CO)C[C@@H]1C	-1.4	2.0	-0.5	-2.4	-1.3
N#CCC(=O)Nc1nc(-c2ccc3c(c2)OCCO3)cs1	5.6	2.9	16.9	1.1	-12.7
Cc1ccc(NC(=O)c2ccc(OC(=O)c3ccco3)cc2)cc1	1.4	0.7	0.8	-6.1	-1.2
CN(C)CCNC(=O)c1cccc2nc3c(ccc4ccccc43)nc12	-19.9	3.7	-52.4	18.7*	-6.0
Cc1ccccc1OCC(=O)OCC(=O)NCCc1ccccc1	-0.7	-0.3	14.1	15.4*	-2.8
COc1ccc(NC(=O)N(C)C[C@@H]2Oc3ccc(NS(=O)(=O)c4ccc(C)cc4)cc3CC(=O)N([C@H](C)CO)C[C@H]2C)cc1	nt	nt	6.4	-1.2	nt
C[C@@H]1CN([C@@H](C)CO)C(=O)c2cc(-c3ccncc3)cnc2O[C@@H]1CN(C)C(=O)c1ccncc1	-30.0	0.6	2.9	-0.2	-1.0
COc1ccccc1N(C)S(=O)(=O)c1ccc(C(=O)Nc2cccc(Br)c2)cc1	-6.0	-1.4	-33.8*	1.7	-2.4
